Calls of active or inactive are those of the source. The calls are words filed in the database; no cut-off is given here.
Biological target: Glycogen synthase kinase-3 beta (Homo sapiens, UniProt P49841)
Assay: Competitive inhibition of human recombinant GSK3beta at 12.5 to 100 uM after 30 mins by Michaelis-Menten equation in presence of 1 uM ATP
In short: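 Lineweaver–Burk kinetics on human recombinant GSK-3β. GS-2 substrate was varied from 12.5 to 100 μM against inhibitor at 0.5–2.5 μM, with ATP held at 1 μM. Luminescent kinase read-out. Each point is the mean of two experiments, each run in duplicate.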

Sequence of Glycogen synthase kinase-3 beta (P49841 whole entry, looked up): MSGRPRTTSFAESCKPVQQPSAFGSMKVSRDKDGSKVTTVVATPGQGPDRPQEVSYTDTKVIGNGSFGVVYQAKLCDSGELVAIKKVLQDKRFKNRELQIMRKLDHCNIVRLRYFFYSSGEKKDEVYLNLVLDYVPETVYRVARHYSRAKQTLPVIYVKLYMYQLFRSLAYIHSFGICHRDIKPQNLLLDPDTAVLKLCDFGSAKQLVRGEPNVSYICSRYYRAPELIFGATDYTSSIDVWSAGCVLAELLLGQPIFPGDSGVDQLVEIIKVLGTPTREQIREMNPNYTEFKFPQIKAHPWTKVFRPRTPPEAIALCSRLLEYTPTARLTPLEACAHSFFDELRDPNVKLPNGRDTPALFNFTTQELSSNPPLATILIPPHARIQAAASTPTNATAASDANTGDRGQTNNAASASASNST

H-YRRAAVPPSPSLSRHSSPHQAEDEEE-OH
inhibition: Active
